Laboratory results published in ChEMBL document CHEMBL3085648, “Enhancement of kinase selectivity in a potent class of arylamide FMS inhibitors” (Bioorg Med Chem Lett, 2013).
Calls of active or inactive are those of the source. The calls are words filed in the database; no cut-off is given here.

Legend:
[1] = Metabolic stability in human liver microsomes assessed as compound remaining after 10 mins; assay type: ADME; conditions: liver microsomes, read-out: Stability
Procedure, shortened: (§1)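 Compound was incubated with human, mouse or rat liver microsomal preparations. Stability is the percent of compound remaining after 10 min.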

[2] = Metabolic stability in rat liver microsomes assessed as compound remaining after 10 mins; assay type: ADME; conditions: read-out: Stability; procedure, shortened: as §1
[3] = Metabolic stability in mouse liver microsomes assessed as compound remaining after 10 mins; assay type: ADME, Microsome; conditions: for remaining at 10 min: liver microsomes, read-out: Stability; procedure, shortened: as §1
Mo7e = assay: Selectivity ratio of IC50 for KIT in human Mo7e cells to IC50 for FMS in mouse BMDM cells; assay type: cell-based
Procedure, shortened: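 Cellular selectivity was calculated as Mo7e IC50 divided by BMDM IC50. Mo7e IC50 came from SCF-dependent proliferation of Mo7e leukemia cells. BMDM IC50 came from proliferation of murine bone marrow-derived macrophages.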

[4] = target: T1, Macrophage colony-stimulating factor 1 receptor (Mus musculus, UniProt P09581); assay: Inhibition of FMS in mouse BMDM cells; assay type: cell-based
T1 sequence (P09581 whole entry): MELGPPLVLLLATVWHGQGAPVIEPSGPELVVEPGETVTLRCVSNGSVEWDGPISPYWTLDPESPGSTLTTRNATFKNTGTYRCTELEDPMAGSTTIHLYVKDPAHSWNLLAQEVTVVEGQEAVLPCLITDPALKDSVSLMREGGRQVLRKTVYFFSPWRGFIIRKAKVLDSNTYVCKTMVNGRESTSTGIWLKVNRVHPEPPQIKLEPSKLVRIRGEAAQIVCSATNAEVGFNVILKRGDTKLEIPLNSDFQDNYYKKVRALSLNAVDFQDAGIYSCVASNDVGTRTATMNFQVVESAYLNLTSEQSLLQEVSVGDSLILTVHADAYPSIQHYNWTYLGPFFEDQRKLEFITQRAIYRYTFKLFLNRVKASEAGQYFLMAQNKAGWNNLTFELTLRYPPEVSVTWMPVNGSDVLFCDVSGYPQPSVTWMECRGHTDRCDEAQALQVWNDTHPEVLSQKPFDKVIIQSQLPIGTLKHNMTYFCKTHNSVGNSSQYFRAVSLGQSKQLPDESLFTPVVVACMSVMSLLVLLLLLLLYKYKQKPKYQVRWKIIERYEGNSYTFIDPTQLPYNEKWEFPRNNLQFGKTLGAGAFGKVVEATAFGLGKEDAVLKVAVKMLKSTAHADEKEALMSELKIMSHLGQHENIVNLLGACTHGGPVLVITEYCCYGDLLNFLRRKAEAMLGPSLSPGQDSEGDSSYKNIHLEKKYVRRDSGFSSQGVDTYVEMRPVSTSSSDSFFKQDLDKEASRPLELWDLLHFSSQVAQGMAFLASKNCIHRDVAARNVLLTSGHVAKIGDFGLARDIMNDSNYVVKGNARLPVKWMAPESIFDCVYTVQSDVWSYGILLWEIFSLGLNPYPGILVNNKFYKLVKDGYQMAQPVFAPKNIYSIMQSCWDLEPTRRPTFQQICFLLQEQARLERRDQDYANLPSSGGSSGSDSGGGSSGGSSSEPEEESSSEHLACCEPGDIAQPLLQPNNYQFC

[5] = target: Mast/stem cell growth factor receptor Kit (Homo sapiens, UniProt P10721); assay: Inhibition of KIT (unknown origin)
Mus musculus [6] = assay: Inhibition of CSF-1-induced c-fos gene expression in mouse spleen at 30 mg/kg, po after 6 hrs; assay type: functional
Procedure, shortened: (§2)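 In the mouse pharmacodynamic model, compound was given orally. Spleen c-fos mRNA induced by an iv injection of CSF-1 was measured 6 or 8 h after dosing.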

Mus musculus [7] = assay: Inhibition of CSF-1-induced c-fos gene expression in mouse spleen at 40 mg/kg, po after 6 hrs; assay type: functional; procedure, shortened: as §2
Rattus norvegicus [8] = assay: Antiinflammatory activity in chronic phase of po dosed Lewis rat arthritis model assessed as inhibition of SCW-induced ankle swelling administered as bid for 14 days; assay type: functional, organism-based
Procedure, shortened: (§3)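 Female Lewis rats (80–100 g) received streptococcal cell wall material ip on day 0. On day 5, rats with a distinct acute-phase joint swelling response were randomized (n = 7/group). Vehicle, 10 or 40 mg/kg was given orally bid from day 10 (start of chronic phase) for 14 days. Ankle and paw swelling were followed.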

Rattus norvegicus [9] = assay: Antiinflammatory activity in chronic phase of Lewis rat arthritis model assessed as inhibition of SCW-induced ankle swelling at 10 to 40 mg/kg, po bid administered for 14 days; assay type: functional, organism-based; procedure, shortened: as §3

Sequence of Mast/stem cell growth factor receptor Kit (P10721 whole entry): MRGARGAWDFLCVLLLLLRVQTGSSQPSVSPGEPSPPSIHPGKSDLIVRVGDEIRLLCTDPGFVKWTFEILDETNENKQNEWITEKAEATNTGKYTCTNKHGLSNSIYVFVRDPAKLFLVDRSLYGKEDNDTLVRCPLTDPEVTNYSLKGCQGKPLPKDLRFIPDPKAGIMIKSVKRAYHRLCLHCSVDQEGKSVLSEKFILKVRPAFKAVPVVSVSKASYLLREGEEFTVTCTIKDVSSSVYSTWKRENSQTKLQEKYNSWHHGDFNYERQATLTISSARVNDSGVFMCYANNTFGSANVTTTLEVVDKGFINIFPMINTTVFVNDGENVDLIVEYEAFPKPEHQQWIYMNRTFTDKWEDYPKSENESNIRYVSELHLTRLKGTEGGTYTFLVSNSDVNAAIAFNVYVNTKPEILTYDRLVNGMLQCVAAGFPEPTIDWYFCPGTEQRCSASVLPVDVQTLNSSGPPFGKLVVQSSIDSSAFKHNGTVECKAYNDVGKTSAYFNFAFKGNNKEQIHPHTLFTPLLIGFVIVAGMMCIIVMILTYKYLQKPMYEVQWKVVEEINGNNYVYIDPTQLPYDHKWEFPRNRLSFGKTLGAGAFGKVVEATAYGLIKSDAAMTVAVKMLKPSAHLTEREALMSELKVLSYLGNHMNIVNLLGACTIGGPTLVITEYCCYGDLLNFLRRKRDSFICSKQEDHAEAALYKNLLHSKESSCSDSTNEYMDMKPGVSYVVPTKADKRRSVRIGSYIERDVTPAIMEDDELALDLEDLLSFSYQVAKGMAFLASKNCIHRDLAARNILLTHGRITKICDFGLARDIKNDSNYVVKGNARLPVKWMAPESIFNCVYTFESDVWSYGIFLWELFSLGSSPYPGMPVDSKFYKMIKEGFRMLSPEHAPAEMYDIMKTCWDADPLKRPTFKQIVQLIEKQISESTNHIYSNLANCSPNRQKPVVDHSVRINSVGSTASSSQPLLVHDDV

Compound: CC1(C)CC=C(c2cc(C(C)(C)NCCS(C)(=O)=O)ccc2NC(=O)c2nc(C#N)c[nH]2)CC1
- remaining at 10 min [1]: 93%
- remaining at 10 min [2]: 28%
- remaining at 10 min [3]: 62%

Compound: CC1(C)CC=C(c2cc(C(C)(C)NCCO)ccc2NC(=O)c2nc(C#N)c[nH]2)CC1
- Ratio IC50 (Mo7e): 32
- IC50 [4]: 0.0078 µM

Compound: CN(C)C(=O)c1ccc(NC(=O)c2nc(C#N)c[nH]2)c(C2=CCC(C)(C)CC2)c1
- IC50 [4]: 0.13 µM

Compound: N#Cc1cnc(C(=O)Nc2ccc(CCO)cc2C2=CCCCC2)[nH]1
- remaining at 10 min [1]: 7%
- IC50 [4]: 0.04 µM
- remaining at 10 min [2]: 3%
- remaining at 10 min [3]: 3%

Compound: COCCN1CCN(C(C)(C)c2ccc(NC(=O)c3nc(C#N)c[nH]3)c(C3=CCC(C)(C)CC3)c2)CC1
- remaining at 10 min [1]: 72%
- IC50 [5]: 0.21 µM
- remaining at 10 min [2]: 40%
- remaining at 10 min [3]: 73%

Compound: N#Cc1c[nH]c(C(=O)Nc2ccc(C(N)=O)cc2C2=CCCCC2)n1
- IC50 [4]: 0.034 µM

Compound: CC1(C)CC=C(c2cc(S(C)(=O)=O)ccc2NC(=O)c2nc(C#N)c[nH]2)CC1
- IC50 [4]: 0.059 µM

Compound: CCN1CCN(C(C)(C)c2ccc(NC(=O)c3nc(C#N)c[nH]3)c(C3=CCC(C)(C)CC3)c2)CC1
- remaining at 10 min [1]: 108%
- IC50 [5]: 0.05 µM
- remaining at 10 min [2]: 32%
- remaining at 10 min [3]: 84%

Compound: CC1(C)CC=C(c2cc(C(=O)O)ccc2NC(=O)c2nc(C#N)c[nH]2)CC1
- IC50 [4]: > 0.3 µM

Compound: N#Cc1c[nH]c(C(=O)Nc2ccc(CCC(=O)O)cc2C2=CCCCC2)n1
- remaining at 10 min [1]: 83%
- remaining at 10 min [2]: 19%

Compound: CC1(C)CC=C(c2cc(C(C)(C)O)ccc2NC(=O)c2nc(C#N)c[nH]2)CC1
- remaining at 10 min [1]: 110%
- IC50 [4]: 0.025 µM
- remaining at 10 min [2]: 96%
- Stability ([3]; microsomes, 10 min): 124%

Compound: CC1(C)CC=C(c2cc(C(C)(C)CO)ccc2NC(=O)c2nc(C#N)c[nH]2)CC1
- IC50 [4]: 0.033 µM

Compound: CC1(C)CC=C(c2cc(C(C)(C)N3CCS(=O)(=O)CC3)ccc2NC(=O)c2nc(C#N)c[nH]2)CC1
- remaining at 10 min [1]: 112%
- IC50 [5]: 0.25 µM
- inhibition in vivo at 30 mg/kg (Mus musculus [6]): 8%
- remaining at 10 min [2]: 98%
- remaining at 10 min [3]: 84%

Compound: CC1(C)CC=C(c2cc(CN3CCN(CCO)CC3)ccc2NC(=O)c2nc(C#N)c[nH]2)CC1
- remaining at 10 min [1]: 101%
- remaining at 10 min [2]: 2%
- remaining at 10 min [3]: 79%

Compound: CC1(C)CC=C(c2cc(C(N)=O)ccc2NC(=O)c2nc(C#N)c[nH]2)CC1
- IC50 [4]: 0.032 µM

Compound: CC1(C)CC=C(c2cc(Cc3nnn[nH]3)ccc2NC(=O)c2ncc(C#N)[nH]2)CC1
- IC50 [4]: > 0.1 µM

Compound: N#Cc1cnc(C(=O)Nc2ccc(CCS(=O)(=O)NN)cc2C2=CCCCC2)[nH]1
- IC50 [4]: 0.023 µM

Compound: CN1CCN(C(C)(C)c2ccc(NC(=O)c3ncc(C#N)[nH]3)c(C3=CCC(C)(C)CC3)c2)CC1
- remaining at 10 min [1]: 103%
- inhibition in vivo at 40 mg/kg (Mus musculus [7]): 0%
- remaining at 10 min [2]: 16%
- remaining at 10 min [3]: 110%

Compound: CC1(C)CC=C(c2cc(CCN3CCOCC3)ccc2NC(=O)c2ncc(C#N)[nH]2)CC1
- remaining at 10 min [1]: 66%
- remaining at 10 min [3]: 49%

Compound: COCCN(C)C(C)(C)c1ccc(NC(=O)c2nc(C#N)c[nH]2)c(C2=CCC(C)(C)CC2)c1
- remaining at 10 min [1]: 11%
- remaining at 10 min [2]: 13%

Compound: N#Cc1c[nH]c(C(=O)Nc2ccc(CCS(=O)(=O)N3CCOCC3)cc2C2=CCCCC2)n1
- remaining at 10 min [1]: 118%
- remaining at 10 min [2]: 4%
- remaining at 10 min [3]: 93%

Compound: CC1(C)CC=C(c2cc(CCS(=O)(=O)NN)ccc2NC(=O)c2nc(C#N)c[nH]2)CC1
- IC50 [4]: 0.021 µM

Compound: CC1(C)CC=C(c2cc(C(C)(C)N3CCOCC3)ccc2NC(=O)c2nc(C#N)c[nH]2)CC1
- IC50 [4]: 0.017 µM

Compound: N#Cc1c[nH]c(C(=O)Nc2ccc(CCS(N)(=O)=O)cc2C2=CCCCC2)n1
- IC50 [4]: 0.054 µM

Compound: N#Cc1c[nH]c(C(=O)Nc2ccc(S(=O)(=O)N3CCOCC3)cc2C2=CCCCC2)n1
- IC50 [4]: 0.21 µM

Compound: CN(C)CCOC(C)(C)c1ccc(NC(=O)c2ncc(C#N)[nH]2)c(C2=CCC(C)(C)CC2)c1
- remaining at 10 min [1]: 104%
- remaining at 10 min [2]: 39%

Compound: CC1(C)CC=C(c2cc(C(C)(C)N3CCN(CCO)CC3)ccc2NC(=O)c2ncc(C#N)[nH]2)CC1
- Activity (Rattus norvegicus [8]): Dose-dependent effect
- Activity (Rattus norvegicus [9]): Active
- inhibition in vivo at 40 mg/kg (Mus musculus [7]): 78%

Compound: CC1(C)CC=C(c2cc(CCS(N)(=O)=O)ccc2NC(=O)c2nc(C#N)c[nH]2)CC1
- remaining at 10 min [1]: 109%
- IC50 [4]: 0.086 µM
- remaining at 10 min [2]: 5%

Compound: N#Cc1cnc(C(=O)Nc2ccc(Cc3nnn[nH]3)cc2C2=CCCCC2)[nH]1
- IC50 [4]: > 0.3 µM

Compound: N#Cc1cnc(C(=O)Nc2ccc(CN3CCOCC3)cc2C2=CCCCC2)[nH]1
- remaining at 10 min [1]: 71%
- IC50 [4]: 0.02 µM
- remaining at 10 min [3]: 5%

Compound: COCCNC(C)(C)c1ccc(NC(=O)c2nc(C#N)c[nH]2)c(C2=CCC(C)(C)CC2)c1
- remaining at 10 min [1]: 79%
- IC50 [5]: 0.042 µM
- remaining at 10 min [2]: 78%
- remaining at 10 min [3]: 50%

Compound: CC1(C)CC=C(c2cc(C(C)(C)OCCN3CCOCC3)ccc2NC(=O)c2nc(C#N)c[nH]2)CC1
- remaining at 10 min [1]: 38%
- IC50 [5]: 0.057 µM
- remaining at 10 min [2]: 44%
- remaining at 10 min [3]: 93%

Compound: CN(C)CC(=O)N1CCC(c2ccc(NC(=O)c3nc(C#N)c[nH]3)c(C3=CCCCC3)c2)CC1
- Ratio IC50 (Mo7e): 15
- remaining at 10 min [2]: 77%

Compound: CC(C)(O)Cc1ccc(NC(=O)c2nc(C#N)c[nH]2)c(C2=CCCCC2)c1
- remaining at 10 min [1]: 66%
- IC50 [4]: 0.032 µM
- remaining at 10 min [2]: 47%
- remaining at 10 min [3]: 61%

Compound: CC1(C)CC=C(c2cc(CCO)ccc2NC(=O)c2ncc(C#N)[nH]2)CC1
- remaining at 10 min [1]: 74%
- IC50 [4]: 0.018 µM
- remaining at 10 min [3]: 41%

Compound: CN(CCS(C)(=O)=O)C(C)(C)c1ccc(NC(=O)c2nc(C#N)c[nH]2)c(C2=CCC(C)(C)CC2)c1
- IC50 [4]: 0.021 µM

Compound: N#Cc1cnc(C(=O)Nc2ccc(S(N)(=O)=O)cc2C2=CCCCC2)[nH]1
- IC50 [4]: > 0.15 µM

Compound: CC1(C)CC=C(c2cc(CC(=O)NCCCO)ccc2NC(=O)c2ncc(C#N)[nH]2)CC1
- IC50 [4]: > 0.1 µM

Compound: CC1(C)CC=C(c2cc(C(C)(C)OCCN3CCCC3)ccc2NC(=O)c2nc(C#N)c[nH]2)CC1
- IC50 [5]: 0.025 µM

Compound: CC1(C)CC=C(c2cc(-c3nnn[nH]3)ccc2NC(=O)c2ncc(C#N)[nH]2)CC1
- IC50 [4]: > 0.3 µM

Compound: N#Cc1cnc(C(=O)Nc2ccc(CCN3CCOCC3)cc2C2=CCCCC2)[nH]1
- remaining at 10 min [1]: 46%
- IC50 [4]: 0.0018 µM
- remaining at 10 min [3]: 2%

Compound: CC1(C)CC=C(c2cc(C(C)(C)NCCN3CCOCC3)ccc2NC(=O)c2nc(C#N)c[nH]2)CC1
- remaining at 10 min [1]: 82%
- IC50 [4]: 0.0058 µM
- IC50 [5]: 0.092 µM
- inhibition in vivo at 30 mg/kg (Mus musculus [6]): 14%
- remaining at 10 min [2]: 90%
- remaining at 10 min [3]: 62%

Compound: CC(O)c1ccc(NC(=O)c2ncc(C#N)[nH]2)c(C2=CCC(C)(C)CC2)c1 (centres undefined)
- IC50 [4]: > 0.15 µM

Compound: CC1(C)CC=C(c2cc(S(N)(=O)=O)ccc2NC(=O)c2nc(C#N)c[nH]2)CC1
- IC50 [4]: > 0.15 µM
